Screens (PubChem)
Shown are actives, neighbours in structure and some others; about 1.6% of the full set was active somewhere.
Scp1 inh = blocks human Scp-1 phosphatase activity | Recombinant Scp1, phosphopeptide, malachite green phosphate absorbance | Q9GZU7 | hit rate 0.88% among 340,000 | inhibition, % at 20 µM;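 active = inhibition above about 50% at 20 µM, limit read from the data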
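Times: enzyme reaction 45 min at room temperature, colour 5 min, stabilisation 30 min. Material: SCP-1 catalytic fragment, aa 76-261. Medium: Acidic Tris acetate buffer with magnesium and detergent. Signal: colorimetric free-phosphate detection, absorbance 630 nm. Read-out basis: % inhibition of SCP-1 phosphate liberation. Reagent: Phosphorylated 17-residue peptide substrate.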
STEP block = STEP (human) phosphatase inhibition. inhibition, % at 20 µM. AID 588621. P54829. recombinant STEP, OMFP fluorogenic substrate, fluorescence. hit rate 0.25% among 360,000;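 active = inhibition at 20 µM, scaled per plate between control wells, above about 37%, limit read from the data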
Target sequence (P54829 whole entry, looked up): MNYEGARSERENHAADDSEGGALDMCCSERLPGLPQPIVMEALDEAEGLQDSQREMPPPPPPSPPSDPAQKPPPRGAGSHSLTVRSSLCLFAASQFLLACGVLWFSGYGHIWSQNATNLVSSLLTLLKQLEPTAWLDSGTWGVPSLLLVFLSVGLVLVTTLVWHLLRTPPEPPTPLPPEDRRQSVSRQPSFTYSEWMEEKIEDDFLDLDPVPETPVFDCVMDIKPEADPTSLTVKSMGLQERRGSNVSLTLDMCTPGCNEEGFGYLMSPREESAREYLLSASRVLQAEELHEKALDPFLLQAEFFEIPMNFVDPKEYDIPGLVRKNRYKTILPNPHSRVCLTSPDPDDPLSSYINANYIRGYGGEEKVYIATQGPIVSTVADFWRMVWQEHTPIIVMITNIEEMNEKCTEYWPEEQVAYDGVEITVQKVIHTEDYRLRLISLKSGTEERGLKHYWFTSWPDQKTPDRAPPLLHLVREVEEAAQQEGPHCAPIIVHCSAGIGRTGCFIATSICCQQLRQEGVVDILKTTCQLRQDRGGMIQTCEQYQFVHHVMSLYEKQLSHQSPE
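Test system: STEP tyrosine phosphatase / Reagent: OMFP at 25 µM / Doses: 20 µM, 1% DMSO / Read-out: percent inhibition scaled to no-enzyme and uninhibited-enzyme controls, plate-pattern corrected / Detection: FITC-channel fluorescence of OMFP product / Medium: Bis-Tris buffer pH 6.0, 2.5 mM DTT, 0.005% Tween 20 / Schedule: 20 min at room temperature, dark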
CFTR F508del cor = CFTR F508del correction in bronchial cells | CFBE cells, YFP halide quenching; stimulated with forskolin plus potentiator P3; % fluorescence drop versus neutral controls | activity (quench increase), % at 7.58 µM | hit rate 0.36% among 350,000 | AID 720511;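 active = mean added fluorescence quench of at least 8% versus neutral control, with both replicates also reaching 8%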;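 also: cells transiently co-express mutant CFTR-F508del with the halide-sensitive YFP; corrector assay measuring rescue of mutant channel to the surface after 24 h compound exposure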
DNMT1 inh = inhibitors of human DNMT1. hit rate 0.83% among 360,000. DNMT1 molecular beacon, Hinp1I cleavage, fluorescence. P26358. AID 588458. inhibition (reported as % activation of signal), % at 10 µM; in the data active = inhibition above about 50%
SUMO1-SIM PPI = alters human SUMO1 binding to SIM partners; P63165; AID 602429; hit rate 0.33% among 360,000; inhibition, % at 20 µM; SUMO1 binding to a labelled peptide, TR-FRET, 1 h; in the data active = inhibition above about 37%
Target sequence (P63165 whole entry, looked up): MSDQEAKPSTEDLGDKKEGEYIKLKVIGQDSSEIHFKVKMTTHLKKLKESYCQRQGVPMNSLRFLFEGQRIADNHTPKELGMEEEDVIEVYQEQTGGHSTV
LMPTP block = LMPTP (human) inhibition | P24666 | recombinant LMPTP-A, OMFP fluorogenic substrate, fluorescence intensity | hit rate 0.22% among 360,000 | inhibition, % at 20 µM | AID 651560;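 active = compounds that cut the enzyme signal by at least half of the control window in the single-dose screen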
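material = LMPTP-A | quantity = 0.625 nM enzyme | reagent = OMFP substrate, 400 µM final | buffer or medium = Bis-Tris pH 6.0, DTT, detergent | detection = endpoint fluorescence intensity from OMFP dephosphorylation | dosing = single 20 µM dose | read-out basis = % inhibition relative to no-enzyme and uninhibited control wells | control set = no-enzyme and uninhibited controls | timing = 50 min at room temperature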
A number is an active result; - = inactive; . = no result shown.

SMILES	Scp1 inh	STEP block	CFTR F508del cor	DNMT1 inh	SUMO1-SIM PPI	LMPTP block
CCN1C(=O)c2cccc3c(N)ccc(c23)C1=O	-	-	19	124	-	-
COc1cccc(NC(=O)N(C)C[C@@H]2OCc3cnnn3CCCC(=O)N([C@@H](C)CO)C[C@@H]2C)c1	.	.	-	.	.	.
CCCNC(=O)[C@@H]1[C@@H](CO)[C@@H]2Cn3c(ccc(/C=C/c4ccccc4)c3=O)[C@H]1N2C(C)=O	.	.	-	.	.	.
CCOc1ccc(S(=O)(=O)N2CCOCC2)cc1NC(=O)CSCC(=O)Nc1ccc(OC)cc1	-	-	20	-	-	-
Cc1onc(-c2ccccc2Cl)c1C(=O)N1CCN(c2ccccc2)CC1	-	-	.	-	-	-
O=C1C(=Cc2ccc(Br)o2)C(=O)c2ccccc21	65.5	95.8	.	108.3	103.2	78.4
O=C(Nc1cc(Cl)ccc1N1CCOCC1)c1cnccn1	-	-	.	-	-	-
COCC(=O)N1CC2(CCN(Cc3ccccc3)CC2)c2c([nH]c3cc(OC)ccc23)[C@H]1CO	.	.	13	.	.	.
O=C1NC(=O)C(c2ccccc2)(c2ccc(O)cc2)N1 (stereo unspecified)	-	-	-	-	-	-
Cc1[nH]c2ccc(C(=O)OCC(=O)Nc3cccc(S(N)(=O)=O)c3)cc2c1C	-	-	-	-	60.3	-
COc1ccc2c(c1)C(=O)CC(c1ccc3c(c1)OCCO3)O2 (stereo unspecified)	-	-	11.7	-	-	-
COc1ccc(C(=O)OCc2nc(N)nc(Nc3ccccc3C)n2)cc1OC	-	-	8.4	-	-	-
c1ccc2nc(N3CCCC3)c(N3CCCC3)nc2c1	-	-	.	-	-	-
O=C(O)c1ccccc1-c1ccc(/C=C2\SC(=O)N(c3ccccc3)C2=O)o1	-	-	-	-	-	-
N#Cc1c(N2CCCC(O)C2)nc(N)c2c(N)nc3c(c12)CC(=O)N3C12CC3CC(CC(C3)C1)C2 (stereo unspecified)	-	-	.	84	56	49
O=C(/C=C/c1cc[n+](CC(=O)c2ccc3cccc4c3c2CC4)cc1)c1ccc2cccc3c2c1CC3	-	-	.	102	132	54
C[C@H](CO)N1C[C@H](C)[C@@H](CN(C)Cc2ccncc2)Oc2ncc(C3=CCCCC3)cc2C1=O	.	.	-	.	.	.
COc1ccc(NS(=O)(=O)c2cccc(C(=O)N/N=C/c3ccc(O)cc3)c2)cc1	-	-	-	-	62.5	-
C[C@@H]1CN([C@H](C)CO)C(=O)c2cccc(NS(=O)(=O)c3cccs3)c2O[C@@H]1CN(C)Cc1ccc(C(=O)O)cc1	.	.	-	.	.	.
O=C(C[C@H]1C[C@H]2c3cc(NC(=O)C4CCC4)ccc3O[C@H]2[C@@H](CO)O1)NCCc1ccccc1	.	.	-	.	.	.
Cc1c(N=Nc2c(-c3ccc([N+](=O)[O-])cc3)[nH]n(C(N)=S)c2=O)cccc1[N+](=O)[O-]	93.1	82.0	-	75.5	-	71.0
CC(C)CCCCCCCCCCCCC(=O)NCC(=O)NC1C(C)OC(Nc2ncnc3nc[nH]c23)C(O)C1O (stereo unspecified)	-	-	-	93.8	-	-
Cc1ccc(-c2csc(N3CCN(CCCn4c(C(F)(F)F)nc5ccccc54)CC3)n2)cc1	-	-	-	-	-	-
N#Cc1sc2nc(-c3ccccc3)cc(-c3ccco3)c2c1N	-	-	.	-	64	-
O=Cc1ccccc1OCc1ccc2c(c1)OCO2	-	-	11	-	-	-
SMILES	Scp1 inh	STEP block	CFTR F508del cor	DNMT1 inh	SUMO1-SIM PPI	LMPTP block
CC=Cc1ccc2n(c1=O)C[C@@H]1[C@@H](CO)[C@H](C(=O)N3CCN(C)CC3)N(Cc3ccccc3F)[C@H]21 (mixture of isomers)	.	.	-	.	.	.
Cn1c(SCC(=O)NC2CCS(=O)(=O)C2)nnc1-c1ccco1 (stereo unspecified)	-	-	-	-	-	-
O=C(Nc1nc(-c2ccccn2)cs1)c1ccc(F)c(S(=O)(=O)N2CCOCC2)c1	-	-	22	-	-	-
C/C(=N\Nc1ncnc2sc(C)c(C)c12)c1ccccn1	-	-	21	-	-	-
COc1ccc(C(=O)Nc2ccc(C(=O)Nc3nccs3)cc2)cc1[N+](=O)[O-]	-	-	.	-	53.6	-
COc1ccc(NS(=O)(=O)c2cccc(C(=O)NN=Cc3ccc(O)c(OC)c3)c2)cc1	-	-	-	-	63.4	-
CC(=O)N1[C@H](CO)[C@@H](c2ccccc2)C12CN(Cc1cc(F)ccc1F)C2	.	.	-	.	.	.
COc1ccc(Nc2ccnc3ccccc23)cc1	-	-	.	-	-	56
CO/N=C(/C(=O)N[C@@H]1C(=O)N2C(C(=O)O)=CCS[C@H]12)c1cnc(N)s1	.	77.5	.	97.8	105.8	-
C[C@H](CO)N1C[C@H](C)[C@@H](CN(C)C(=O)CN(C)C)Oc2ncc(-c3ccc(C#N)cc3)cc2C1=O	.	.	-	.	.	.
Cc1cc(N2CCN(c3ccc([N+](=O)[O-])c4cccnc34)CC2)c2ccccc2n1	-	-	.	-	-	97
CN1CCN(C2=C(Cl)C(=O)c3ccccc3C2=O)CC1	-	-	-	87	62	-
C/C=C/c1ccc([C@H]2[C@@H](CO)N(C(=O)CC)[C@H]2CN(C)C(=O)NC(C)C)cc1	.	.	-	.	.	.
COc1ccc2c3c([nH]c2c1)[C@@H](CO)N(S(C)(=O)=O)CC31CCN(Cc2cccc(F)c2)CC1	.	.	-	.	.	.
COC(=O)C1=C(C)N(Cc2ccccc2)C(=NCCc2cccnc2)N[C@H]1c1ccc(Br)cc1	57.1	-	.	-	-	-
C[C@@H]1CN([C@@H](C)CO)C(=O)c2ccccc2-c2ccccc2CO[C@H]1CN(C)S(=O)(=O)c1cccs1	.	.	-	.	.	.
COc1ccc2c(c1)C(=O)CC(c1ccc(OC)c(OC)c1)O2 (stereo unspecified)	-	-	-	-	-	-
Cc1noc(C)c1S(=O)(=O)Nc1ccc2c(c1)C(=O)N([C@@H](C)CO)C[C@H](C)[C@@H](CN(C)C(=O)Nc1ccc3c(c1)OCO3)OCCCC[C@@H](C)O2	.	.	-	.	.	.
O=C(O)C[C@@H]1C[C@H]2c3cc(NS(=O)(=O)c4ccccc4)ccc3O[C@H]2[C@H](CO)O1	.	.	-	.	.	.
Cc1ccc(S(=O)(=O)N(C)C[C@@H]2Oc3ncc(C#Cc4ccc(C(F)(F)F)cc4)cc3C(=O)N([C@H](C)CO)C[C@@H]2C)cc1	.	.	-	.	.	.
CCC(=O)N1[C@@H]2c3cccc(=O)n3C[C@@H]2[C@@H](CO)[C@@H]1C(=O)NCc1ccccc1F	.	.	-	.	.	.
COc1ccc2c3c(n(C)c2c1)[C@@H](CO)N(CC1CCOCC1)CC31CCN(Cc2nccs2)CC1	.	.	-	.	.	.
Cc1cc2oc(=O)cc(-c3ccccc3)c2c(C)c1-c1ccc(O)cc1	-	-	9.2	-	-	-
O=C(O)/C(=C\c1ccc(Cl)c([N+](=O)[O-])c1)c1ccc(S(=O)(=O)N2CCCC2)s1	66	-	-	72	-	-
